According to PubChem BioAssay AID588483 (Southern Research Specialized Biocontainment Screening …, 2011):
Values joined by “and” are separate entries in the source; they are usually repeats but may differ in a detail not shown here. Equal entries are not always repeated. Active and inactive are the calls of the source.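 The calls were made as follows: active = viability below 70% at any tested concentration, read as cytotoxicity; inactive = the rest.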

Tests used:
[1] = HEp-2 cell cytotoxicity, dose response, cytotoxicity control for RSV inhibitor project, synthesized compounds, set 14 (AID 588483); conditions: HEp-2 cell viability, luminescence (cytotoxicity counter-screen); at 150 µM (top of the series)
Procedure, shortened: (§1)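 Test system: uninfected HEp-2 human cells, no virus added. Input: 10,595 HEp-2 cells per well. Times: six-day compound exposure at 37 °C. Technique: ATP-based luminescence with CellTiter-Glo reagent. Measure: percent viability versus cell-control median, CC50 from four-parameter fit. Dosing: two-fold compound dilution series, 0.5% DMSO final. Replication: triplicate wells per compound concentration.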

[2] = system: HEp-2 cell viability, luminescence (cytotoxicity counter-screen); experiment: as above
Procedure, shortened: as §1

Compound	viability [1]	CC50 [2]
O=C(O)c1ccc(Cn2c(=O)n(Cc3ccc(C(=O)NCC4COC4)cc3)c(=O)c3ccccc32)cc1	119% (inactive) and 107% (inactive)	
CN(C)c1ccc(Cn2c(=O)n(Cc3ccc(C(=O)NCC4COC4)cc3)c(=O)c3ccccc32)cc1		29.7 µM
